ChEMBL document CHEMBL1123011, “Isoxazoles with antipicornavirus activity” (1985)
Converted amounts (≈) assume the structure as drawn. The source made the active and inactive calls. The calls are words filed in the database; no cut-off is given here.

Columns and labels:
[1] = system: Poliovirus 2; experiment: In vitro for anti-picornavirus activity against Poliovirus type-2; Not Active.; format: functional, organism-based
Outline: (§1)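 Plaque-reduction assay on day-old HeLa (Ohio) monolayers at 90% confluence, infected with polio-2 at ca. 80 pfu/well. Adsorption was at least 1 h at 37 °C in 2% CO2. Cells were then overlaid in duplicate with drug in M-199/calf serum/agarose (Me2SO stock at 10 mg/mL, twofold dilutions) and held 3 days. Plaques were fixed with formaldehyde, stained with crystal violet and counted. MIC is the concentration giving 50% plaque reduction.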

[2] = system: rhinovirus A2; experiment: (§2) In vitro anti-picornavirus activity against Rhinovirus type-2.; format: functional; conditions: Rhinovirus A
Outline: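 HeLa (Ohio) monolayers (day-old, 90%) were infected at about 80 pfu/well and adsorbed at least 1 h at 33 °C in 2% CO2. After 3 days at 33 °C they were fixed with formaldehyde and stained with crystal violet.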

[3] = Maximum testable level of compound was evaluated; format: functional
Outline: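 In the HeLa (Ohio) plaque-overlay system, Me2SO-solubilized compound was twofold serially diluted into the agarose overlay. Uninfected cell controls were run alongside and cells were stained with crystal violet after 3 days. The maximum testable level was taken as the concentration below which no cytotoxic effects were seen.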

[4] = system: Poliovirus 2; experiment: In vitro anti-picornavirus activity against Poliovirus type-2.; format: functional; conditions: Enterovirus C
[5] = system: Poliovirus 2; experiment: Compound tested in vitro for anti-picornavirus activity against Poliovirus type-2; NA=Not Active; format: functional, organism-based; outline: as §1
[6] = system: rhinovirus A2; experiment: as §2; format: functional; conditions: Rhinovirus A; remark: listed apart in the source
Outline: (§3)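 HeLa (Ohio) monolayers (day-old, 90%) were infected at about 80 pfu/well and adsorbed at least 1 h at 33 °C in 2% CO2. After 3 days at 33 °C they were fixed with formaldehyde and stained with crystal violet. MIC was the concentration giving 50% fewer plaques.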

[7] = system: rhinovirus A2; experiment: In vitro anti-picornavirus activity against Rhinovirus type-2; Not Active.; format: functional, organism-based; outline: as §3
[8] = system: Poliovirus 2; experiment: Compound tested in vitro for anti-picornavirus activity against Poliovirus type-2; format: functional; conditions: Enterovirus C; outline: as §1
[9] = system: Poliovirus 2; experiment: Compound tested in vitro for anti-picornavirus activity against Poliovirus type-2; NA=Not Active.; format: functional, organism-based; outline: as §1

SMILES | MIC [2] [µg/mL] | MTL [3] [µg/mL] | MIC [4] [µg/mL] | MIC [6] [µg/mL] | also measured
CCOC(=O)c1ccc(OCCCCCCCCc2c(CC)noc2CC)cc1 | 0.4 (≈ 0.996 µM) | 12.5 | – | – | MIC [1]: inactive
Cc1cc(CCCCCCCOc2ccc(Cl)cc2)on1 | 1.5 (≈ 4.87 µM) | 3.1 | 0.3 (≈ 0.975 µM) | – | –
CCOC(=O)c1ccc(OCCCCc2cc(C)no2)cc1 | – | 6.2 | – | 3.1 (≈ 10.2 µM) | MIC [5]: inactive
CCC(=O)c1ccc(OCCCCCCCc2cc(C)no2)cc1 | 1.7 (≈ 5.16 µM) | 6.2 | 0.4 (≈ 1.21 µM) | – | –
Cc1cc(CCCCCCCOc2ccc(OCc3ccccc3)cc2)on1 | – | 12.5 | – | – | MIC [7]: inactive
CCc1noc(CC)c1CCCCCCOc1ccc2c(c1)OCO2 | – | 6.2 | – | – | MIC [5]: inactive; MIC [7]: inactive
CCOC(=O)c1ccc(OCCCCCCCCc2cc(C)no2)cc1 | 0.05 (≈ 0.139 µM) | 12.5 | – | – | MIC [1]: inactive
CCOC(=O)c1ccc(OCCCCCCCc2cc(C)no2)cc1 | 0.025 (≈ 0.0724 µM) | 2.5 | 0.8 (≈ 2.32 µM) | – | –
Cc1ccc(OCCCCCCCc2cc(C)no2)c(Cl)c1 | 1.2 (≈ 3.73 µM) | 6.2 | 0.8 (≈ 2.49 µM) | – | –
CCc1noc(CC)c1CCCCCCOc1ccc(OC)cc1[N+](=O)[O-] | 0.3 (≈ 0.797 µM) | 6 | 1.5 (≈ 3.98 µM) | – | –
CCOC(=O)c1ccc(OCCCCCCc2cc(C)no2)cc1 | – | 12.5 | – | 0.01 (≈ 0.0302 µM) | MIC [8]: 0.8 µg/mL (≈ 2.41 µM)
CCOC(=O)c1ccc(OCCCCCc2cc(C)no2)cc1 | – | 12.5 | – | 0.015 (≈ 0.0473 µM) | MIC [8]: 0.6 µg/mL (≈ 1.89 µM)
CCc1noc(CC)c1CCCCCCOc1ccc(OC)cc1Br | – | 6 | – | 0.4 (≈ 0.975 µM) | MIC [5]: inactive
CCc1noc(CC)c1CCCCCCOc1ccc(Br)cc1 | – | 6 | – | – | MIC [5]: inactive; MIC [7]: inactive
CCOC(=O)c1ccc(OCCCCCCc2c(CC)noc2CC)cc1 | – | 6.2 | – | 0.1 (≈ 0.268 µM) | MIC [8]: 0.5 µg/mL (≈ 1.34 µM)
Cc1cc(CCCCCCCOc2ccc(C(=O)N(C)C)cc2)on1 | – | 3.1 | 2.5 (≈ 7.26 µM) | – | MIC [7]: inactive
COc1ccc(OCCCCCc2cc(C)no2)c(Cl)c1 | – | 12.5 | – | 0.4 (≈ 1.29 µM) | MIC [8]: 0.2 µg/mL (≈ 0.646 µM)
CCc1noc(CC)c1CCCCCCOc1cccc(I)c1 | – | 12.5 | – | 6.3 (≈ 14.7 µM) | MIC [5]: inactive
CCc1noc(CC)c1CCCCCCOc1ccc(C(=O)OC)cc1Br | – | 12.5 | – | 0.4 (≈ 0.912 µM) | MIC [8]: 2.2 µg/mL (≈ 5.02 µM)
COc1ccc(OCCCCCCCCc2cc(C)no2)c(Cl)c1 | 0.16 (≈ 0.455 µM) | 12.5 | 0.65 (≈ 1.85 µM) | – | –
CCOC(=O)c1ccc(OCCCCCCCc2c(CC)noc2CC)cc1 | 0.05 (≈ 0.129 µM) | 12 | 0.4 (≈ 1.03 µM) | – | –
Cc1cc(CCCCCCCOc2ccc(OC(C)C)cc2)on1 | 0.7 (≈ 2.11 µM) | 12.5 | 0.1 (≈ 0.302 µM) | – | –
CCc1noc(CC)c1CCCCCCOc1ccc(OC)cc1C(=O)OC | – | 12 | – | – | MIC [8]: 2.9 µg/mL (≈ 7.45 µM); MIC [7]: inactive
CCc1noc(CC)c1CCCCCCOc1ccc(C(=O)OC)cc1Cl | – | 1.6 | – | 0.4 (≈ 1.02 µM) | MIC [8]: 0.61 µg/mL (≈ 1.55 µM)

SMILES | MIC [2] [µg/mL] | MTL [3] [µg/mL] | MIC [4] [µg/mL] | MIC [6] [µg/mL] | also measured
CCc1noc(CC)c1CCCCCCOc1ccc(C(=O)O)cc1 | – | 3.1 | – | – | MIC [5]: inactive; MIC [7]: inactive
Cc1cc(CCCCCCCOc2ccc(C(N)=O)cc2)on1 | – | 12.5 | – | – | MIC [1]: inactive; MIC [7]: inactive
Cc1cc(CCCCCCCOc2ccc(C(=O)OC(C)(C)C)cc2)on1 | 6.2 (≈ 16.6 µM) | 2.5 | 1.2 (≈ 3.21 µM) | – | –
Cc1cc(CCCCCCCOc2ccc(C(C)C)cc2)on1 | 1 (≈ 3.17 µM) | 12.5 | 0.04 (≈ 0.127 µM) | – | –
Cc1cc(CCCCCCCOc2ccc([N+](=O)[O-])cc2)on1 | – | 1.6 | 1.5 (≈ 4.71 µM) | – | MIC [7]: inactive
CCOC(=O)c1cccc(OCCCCCCCc2cc(C)no2)c1 | 1.6 (≈ 4.63 µM) | 12.5 | – | – | MIC [1]: inactive
CCc1noc(CC)c1CCCCCCOc1c(OC)cccc1OC | – | 6.2 | – | 3.1 (≈ 8.58 µM) | MIC [5]: inactive
CCc1noc(CC)c1CCCCCCOc1ccc(SC)cc1 | – | 12.5 | – | – | MIC [8]: 0.6 µg/mL (≈ 1.73 µM); MIC [7]: inactive
COc1ccc(OCCCCCCCc2cc(C)no2)c([N+](=O)[O-])c1 | 0.3 (≈ 0.861 µM) | 3.1 | 0.2 (≈ 0.574 µM) | – | –
CCc1noc(CC)c1CCCCCCOc1ccc(F)cc1Cl | – | 12.5 | – | 3.1 (≈ 8.76 µM) | MIC [5]: inactive
Cc1cc(CCCCCCCOc2ccccc2)on1 | 1.2 (≈ 4.39 µM) | 6.2 | 1.7 (≈ 6.22 µM) | – | –
CC(=O)c1ccc(OCCCCCCCc2cc(C)no2)cc1 | 1.6 (≈ 5.07 µM) | 12.5 | 0.01 (≈ 0.0317 µM) | – | –
CCc1noc(CC)c1CCCCCCOc1ccc(OC)cc1 | – | 6.2 | – | 3.1 (≈ 9.35 µM) | MIC [5]: inactive
CCc1noc(CC)c1CCCCCCOc1ccccc1F | – | 6.2 | – | 3.1 (≈ 9.71 µM) | MIC [5]: inactive
COC(=O)c1ccc(OCCCCCCCc2cc(C)no2)cc1 | 3 (≈ 9.05 µM) | 6.2 | 0.4 (≈ 1.21 µM) | – | –
CCc1noc(CC)c1CCCCCCOc1ccccc1C(F)(F)F | – | 6.2 | – | 3.1 (≈ 8.39 µM) | MIC [5]: inactive
CCc1noc(CC)c1CCCCCCOc1c(Cl)cccc1Cl | – | 12 | – | 1.6 (≈ 4.32 µM) | MIC [8]: 5.9 µg/mL (≈ 15.9 µM)
Cc1cc(CCCCCCCOc2ccc(C(=O)NN)cc2)on1 | 0.64 (≈ 1.93 µM) | 12.5 | – | – | MIC [1]: inactive
CCc1noc(CC)c1CCCCCCOc1ccc(OC)cc1Cl | – | 12 | – | 0.8 (≈ 2.19 µM) | MIC [9]: inactive
CCc1noc(CC)c1CCCCCCOc1ccc(O)cc1 | – | 25 | – | – | MIC [5]: inactive; MIC [7]: inactive
Cc1cc(CCCCCCCOc2ccc(C(=O)OC(C)C)cc2)on1 | 0.2 (≈ 0.556 µM) | 12.5 | 0.9 (≈ 2.5 µM) | – | –
COc1ccc(OCCCCCCc2cc(C)no2)c(Cl)c1 | – | 12.5 | – | 0.8 (≈ 2.47 µM) | MIC [8]: 0.3 µg/mL (≈ 0.926 µM)
CCc1noc(CC)c1CCCCCCOc1ccc(OC)cc1C(=O)O | – | 12.5 | – | – | MIC [5]: inactive; MIC [7]: inactive
CCCOC(=O)c1ccc(OCCCCCCCc2cc(C)no2)cc1 | 0.07 (≈ 0.195 µM) | 25 | – | – | MIC [1]: inactive
